Values after ≈ are worked out from the molar mass of the structure shown. Active and inactive are the calls of the source. The calls are words filed in the database; no cut-off is given here.
Tests used:
[1] = target: T1, von Hippel-Lindau disease tumor suppressor/Interleukin-1 receptor-associated kinase 4 (Homo sapiens, UniProt Q9NWZ3+P40337); experiment: Protac activity at VHL/IRAK4 in human PBMCs assessed as induction of degradation of IRAK4 at 0.1 to 10 uM incubated for 24 hrs by Western blot analysis
Target sequence in this assay (P40337 whole entry, looked up, one chain of several): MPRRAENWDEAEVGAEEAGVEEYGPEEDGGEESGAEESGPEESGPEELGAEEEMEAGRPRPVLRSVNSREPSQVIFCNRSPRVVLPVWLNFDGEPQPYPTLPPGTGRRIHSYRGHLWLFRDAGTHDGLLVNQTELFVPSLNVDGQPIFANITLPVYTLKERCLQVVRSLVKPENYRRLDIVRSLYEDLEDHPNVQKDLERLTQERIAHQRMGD

[2] = target: T1, von Hippel-Lindau disease tumor suppressor/Interleukin-1 receptor-associated kinase 4; experiment: Protac activity at VHL/IRAK4 in human PBMC assessed as induction of degradation of IRAK4 at 3 uM incubated for 24 hrs by Western blot analysis relative to control; format: protein assay
In short: (§1)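 PBMCs exposed to rising compound concentrations for 24 h. IRAK4 protein read by Western blot against DMSO-treated cells. Dmax is the maximum degradation observed.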
Target sequence in this assay (P40337 whole entry, looked up, one chain of several): as above

[3] = target: Interleukin-1 receptor-associated kinase 1 (Homo sapiens, UniProt P51617); experiment: Binding affinity to human IRK1 using myelin basic protein as substrate by [gamma-33P]-ATP assay
Chain of Interleukin-1 receptor-associated kinase 1 (P51617 whole entry): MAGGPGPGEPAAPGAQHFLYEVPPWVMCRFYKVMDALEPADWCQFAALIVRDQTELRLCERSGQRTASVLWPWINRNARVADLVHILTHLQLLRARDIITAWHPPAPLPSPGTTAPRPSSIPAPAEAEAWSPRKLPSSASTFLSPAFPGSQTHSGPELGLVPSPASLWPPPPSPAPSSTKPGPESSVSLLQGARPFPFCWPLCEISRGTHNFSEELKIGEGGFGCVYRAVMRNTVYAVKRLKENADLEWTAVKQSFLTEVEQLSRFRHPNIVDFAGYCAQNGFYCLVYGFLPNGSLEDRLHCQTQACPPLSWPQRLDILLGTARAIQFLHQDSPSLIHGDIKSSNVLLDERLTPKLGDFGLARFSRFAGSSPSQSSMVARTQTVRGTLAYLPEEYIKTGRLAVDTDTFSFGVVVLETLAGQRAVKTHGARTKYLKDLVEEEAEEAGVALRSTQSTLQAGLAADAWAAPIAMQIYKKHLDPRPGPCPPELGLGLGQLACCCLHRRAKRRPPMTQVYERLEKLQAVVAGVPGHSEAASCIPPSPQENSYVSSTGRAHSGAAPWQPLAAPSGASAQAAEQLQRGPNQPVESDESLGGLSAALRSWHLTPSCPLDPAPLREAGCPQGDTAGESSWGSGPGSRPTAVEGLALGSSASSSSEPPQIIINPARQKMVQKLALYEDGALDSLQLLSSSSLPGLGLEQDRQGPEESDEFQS

[4] = target: T2, Interleukin-1 receptor-associated kinase 4 (Homo sapiens, UniProt Q9NWZ3); experiment: Binding affinity to human IRK4 using myelin basic protein as substrate by [gamma-33P]-ATP assay
T2 sequence (Q9NWZ3 whole entry): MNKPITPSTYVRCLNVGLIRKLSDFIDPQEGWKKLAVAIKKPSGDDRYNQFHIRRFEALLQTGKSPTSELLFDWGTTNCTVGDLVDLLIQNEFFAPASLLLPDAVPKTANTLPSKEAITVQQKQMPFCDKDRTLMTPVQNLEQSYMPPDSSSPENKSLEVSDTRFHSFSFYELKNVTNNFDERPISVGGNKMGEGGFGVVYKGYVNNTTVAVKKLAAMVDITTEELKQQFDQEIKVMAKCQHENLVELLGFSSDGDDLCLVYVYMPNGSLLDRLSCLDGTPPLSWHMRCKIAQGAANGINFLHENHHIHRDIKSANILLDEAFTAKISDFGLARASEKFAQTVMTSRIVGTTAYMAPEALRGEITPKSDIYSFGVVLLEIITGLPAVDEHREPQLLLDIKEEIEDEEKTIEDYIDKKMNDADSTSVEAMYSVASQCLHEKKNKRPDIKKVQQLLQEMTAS

[5] = target: T1, von Hippel-Lindau disease tumor suppressor/Interleukin-1 receptor-associated kinase 4; experiment: Protac activity at VHL/IRAK4 in human PBMC assessed as remaining IRAK4 level at 100 nM incubated for 24 hrs by Western blot analysis relative to control; format: protein assay
In short: as §1
Target sequence in this assay (P40337 whole entry, looked up, one chain of several): as the sequence (P40337 whole entry, looked up, one chain of several) above

[6] = target: T1, von Hippel-Lindau disease tumor suppressor/Interleukin-1 receptor-associated kinase 4; experiment: Protac activity at VHL/IRAK4 in human PBMC assessed as remaining IRAK4 level at 10 uM incubated for 24 hrs by Western blot analysis relative to control; format: protein assay
In short: as §1
Target sequence in this assay (P40337 whole entry, looked up, one chain of several): as above

[7] = target: T1, von Hippel-Lindau disease tumor suppressor/Interleukin-1 receptor-associated kinase 4; experiment: Protac activity at VHL/IRAK4 in human PBMC assessed as remaining IRAK4 level at 1 uM incubated for 24 hrs by Western blot analysis relative to control; format: protein assay
In short: as §1
Target sequence in this assay (P40337 whole entry, looked up, one chain of several): as above

[8] = target: T1, von Hippel-Lindau disease tumor suppressor/Interleukin-1 receptor-associated kinase 4; experiment: Protac activity at VHL/IRAK4 in human PBMC assessed as remaining IRAK4 level at 300 nM incubated for 24 hrs by Western blot analysis relative to control; format: protein assay
In short: as §1
Target sequence in this assay (P40337 whole entry, looked up, one chain of several): as above

[9] = Chromatographic hydrophobicity index, log D of compound at pH 7.4; format: physicochemical; conditions: buffer
[10] = target: T1, von Hippel-Lindau disease tumor suppressor/Interleukin-1 receptor-associated kinase 4; experiment: Protac activity at VHL/IRAK4 in human dermal fibroblast assessed as reduction in IL-1beta stimulated IL-6 level at 300 nM incubated for 18 hrs followed by IL-1beta stimulation further incubated for 8 hrs by MSD assay; format: protein assay
In short: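 Human dermal fibroblasts pretreated 18 h with 300 nM compound, then stimulated 8 h with IL-1β (10 ng/mL). Secreted IL-6 measured. n = 4, mean ± SE.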

[11] = target: T1, von Hippel-Lindau disease tumor suppressor/Interleukin-1 receptor-associated kinase 4; experiment: Protac activity at VHL/IRAK4 in human PBMC assessed as induction of degradation of IRAK4 incubated for 24 hrs by Western blot analysis relative to control; format: protein assay
In short: as §1

[12] = target: Protein cereblon/Interleukin-1 receptor-associated kinase 4 (Homo sapiens) (UniProt Q9NWZ3+Q96SW2); experiment: Protac activity at CRBN/IRAK4 in human PBMC assessed as induction of degradation of IRAK4 incubated for 24 hrs by Western blot analysis relative to control; format: protein assay
Chain of Protein cereblon/Interleukin-1 receptor-associated kinase 4 (Homo sapiens) (Q96SW2 whole entry, looked up, one chain of several): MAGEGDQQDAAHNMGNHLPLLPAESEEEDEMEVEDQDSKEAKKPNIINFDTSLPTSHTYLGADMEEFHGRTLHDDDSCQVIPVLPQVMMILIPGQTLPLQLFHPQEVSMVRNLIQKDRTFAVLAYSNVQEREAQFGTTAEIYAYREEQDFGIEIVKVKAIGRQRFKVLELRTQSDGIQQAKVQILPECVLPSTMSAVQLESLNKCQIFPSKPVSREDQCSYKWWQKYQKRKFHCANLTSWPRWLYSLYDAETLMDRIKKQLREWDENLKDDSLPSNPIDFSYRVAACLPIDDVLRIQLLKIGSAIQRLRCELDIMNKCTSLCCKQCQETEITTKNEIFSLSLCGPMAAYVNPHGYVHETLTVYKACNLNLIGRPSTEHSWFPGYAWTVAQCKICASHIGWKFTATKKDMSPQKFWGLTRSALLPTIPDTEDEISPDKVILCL
In short: as §1

[13] = target: E3 ubiquitin-protein ligase XIAP/Interleukin-1 receptor-associated kinase 4 (Homo sapiens) (UniProt Q9NWZ3+P98170); experiment: Protac activity at IAP/IRAK4 in human PBMC assessed as induction of degradation of IRAK4 incubated for 24 hrs by Western blot analysis relative to control; format: protein assay
Chain of E3 ubiquitin-protein ligase XIAP/Interleukin-1 receptor-associated kinase 4 (Homo sapiens) (P98170 whole entry, looked up, one chain of several): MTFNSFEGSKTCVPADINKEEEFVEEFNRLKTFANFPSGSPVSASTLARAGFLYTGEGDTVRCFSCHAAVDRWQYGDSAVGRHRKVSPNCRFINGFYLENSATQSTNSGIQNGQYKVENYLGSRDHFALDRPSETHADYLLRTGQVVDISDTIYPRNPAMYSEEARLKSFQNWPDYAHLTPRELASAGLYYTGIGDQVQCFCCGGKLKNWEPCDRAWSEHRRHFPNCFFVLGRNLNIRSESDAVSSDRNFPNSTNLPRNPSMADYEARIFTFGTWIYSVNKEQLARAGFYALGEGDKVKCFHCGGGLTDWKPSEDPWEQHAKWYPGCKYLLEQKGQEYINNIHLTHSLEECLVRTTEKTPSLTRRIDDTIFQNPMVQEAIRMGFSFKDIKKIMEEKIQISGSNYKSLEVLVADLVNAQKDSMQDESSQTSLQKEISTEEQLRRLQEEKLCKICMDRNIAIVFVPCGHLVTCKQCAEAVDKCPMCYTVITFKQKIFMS
In short: as §1

[14] = target: T3, von Hippel-Lindau disease tumor suppressor/Interleukin-1 receptor-associated kinase 4 (Homo sapiens, UniProt P40337+Q9NWZ3); experiment: Protac activity at VHL/IRAK4 in human PBMC assessed as reduction in R848-stimulated IL-1beta level preincubated for 18 hrs followed by R848-stimulation and measured after 8 hrs by MSD assay; format: protein assay
T3 sequence (P40337 whole entry, one chain of several): as the sequence (P40337 whole entry, looked up, one chain of several) above
In short: (§2)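 PBMCs pretreated 18 h with compound, then stimulated 8 h with R848 (2.5 μg/mL). Secreted cytokines measured by MSD electrochemiluminescence.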

[15] = target: T3, von Hippel-Lindau disease tumor suppressor/Interleukin-1 receptor-associated kinase 4; experiment: Protac activity at VHL/IRAK4 in human PBMC assessed as reduction in R848-stimulated IL-8 level preincubated for 18 hrs followed by R848 stimulation and measured after 8 hrs by MSD assay; format: protein assay
In short: as §2

[16] = target: T1, von Hippel-Lindau disease tumor suppressor/Interleukin-1 receptor-associated kinase 4; experiment: Protac activity at VHL/IRAK4 in human epoxomicin PBMC assessed as increase in p21 accumulation at 0.01 to 10 uM incubated for 22 hrs by Western blot analysis; format: protein assay
In short: (§3)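 PBMCs pretreated 2 h with 10 μM epoxomicin, then given compound for a further 22 h. IRAK4 and p21 (proteasome-inhibition marker) read by Western blot against DMSO-treated cells.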

[17] = target: T3, von Hippel-Lindau disease tumor suppressor/Interleukin-1 receptor-associated kinase 4; experiment: Protac activity at VHL/IRAK4 in human PBMC assessed as reduction in R848-stimulated IL-10 level preincubated for 18 hrs followed by R848 stimulation and measured after 8 hrs by MSD assay; format: protein assay
In short: as §2

[18] = target: T1, von Hippel-Lindau disease tumor suppressor/Interleukin-1 receptor-associated kinase 4; experiment: Protac activity at VHL/IRAK4 in human epoxomicin pretreated PBMC assessed as induction of degradation of IRAK4 at 0.01 to 10 uM incubated for 22 hrs by Western blot analysis; format: protein assay
In short: as §3

[19] = target: T1, von Hippel-Lindau disease tumor suppressor/Interleukin-1 receptor-associated kinase 4; experiment: Protac activity at VHL/IRAK4 in human PBMC assessed as induction of degradation of IRAK4 incubated for 24 hrs by Western blot analysis; format: protein assay
In short: as §1
Target sequence in this assay (P40337 whole entry, one chain of several): as the sequence (P40337 whole entry, looked up, one chain of several) above

[20] = target: T3, von Hippel-Lindau disease tumor suppressor/Interleukin-1 receptor-associated kinase 4; experiment: Protac activity at VHL/IRAK4 in human PBMC assessed as reduction in R848-stimulated IL-6 level preincubated for 18 hrs followed by R848 stimulation and measured after 8 hrs by MSD assay; format: protein assay
In short: as §2

[21] = Solubility of compound; format: physicochemical
[22] = target: T3, von Hippel-Lindau disease tumor suppressor/Interleukin-1 receptor-associated kinase 4; experiment: Protac activity at VHL/IRAK4 in human PBMC assessed as reduction in R848-stimulated IFNgamma preincubated for 18 hrs followed by R848 stimulation and measured after 8 hrs by MSD assay; format: protein assay
In short: as §2

[23] = target: T3, von Hippel-Lindau disease tumor suppressor/Interleukin-1 receptor-associated kinase 4; experiment: Protac activity at VHL/IRAK4 in human PBMC assessed as reduction in R848-stimulated TNFalpha level preincubated for 18 hrs followed by R848 stimulation and measured after 8 hrs by MSD assay; format: protein assay
In short: as §2

[24] = target: T1, von Hippel-Lindau disease tumor suppressor/Interleukin-1 receptor-associated kinase 4; experiment: Protac activity at VHL/IRAK4 in human dermal fibroblast assessed as induction of degradation of IRAK4 incubated for 24 hrs by Western blot analysis; format: protein assay
In short: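 Human dermal fibroblasts treated with compound for 24 h. IRAK4 protein measured by Western blot and DC50 derived.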
Target sequence in this assay (P40337 whole entry, one chain of several): as the sequence (P40337 whole entry, looked up, one chain of several) above

| SMILES | Activity [1] | IC50 [3] [nM] | IC50 [4] [nM] | Chromatographic log D at pH 7.4 (ChromLogD) [9] | also measured |
| --- | --- | --- | --- | --- | --- |
| COc1cc2c(OC[C@@H]3CCC(=O)N3)ncc(C#CCCCC(=O)N[C@H](C(=O)N3C[C@H](O)C[C@H]3C(=O)NCc3ccc(-c4scnc4C)cc3)C(C)(C)C)c2cc1C(N)=O | inactive | – | – | – | – |
| COc1cc2c(OC[C@@H]3CCC(=O)N3)ncc(C#CCCCCCCCCCCC(=O)N[C@H](C(=O)N3C[C@H](O)C[C@H]3C(=O)NCc3ccc(-c4scnc4C)cc3)C(C)(C)C)c2cc1C(N)=O | – | > 10000 | 0.099 | 5.82 | Emax [2]: 50%; Activity [5]: 101%; Activity [6]: 65%; Activity [7]: 81%; Activity [8]: 80% |
| COc1cc2c(OC[C@@H]3CCC(=O)N3)ncc(Br)c2cc1C(N)=O | – | > 10000 | 2.1 | 2.1 | – |
| COc1cc2c(OC[C@@H]3CCC(=O)N3)ncc(C#CCCC(=O)N[C@H](C(=O)N3C[C@H](O)C[C@H]3C(=O)NCc3ccc(-c4scnc4C)cc3)C(C)(C)C)c2cc1C(N)=O | inactive | – | – | – | – |
| CC[C@@H]1[C@H](F)C(=O)N[C@@H]1COc1nccc2cc(C(N)=O)c(OC)cc12 | – | – | – | – | Activity [10]: inactive |
| COc1cc2c(OC[C@@H]3CCC(=O)N3)ncc(C#CCOCCOCCOCCC(=O)N[C@H](C(=O)N3C[C@H](O)C[C@H]3C(=O)NCc3ccc(-c4scnc4C)cc3)C(C)(C)C)c2cc1C(N)=O | inactive | > 10000 | 0.29 | 3.18 | Emax [11]: 0% |
| COc1cc2c(OC[C@@H]3CCC(=O)N3)ncc(C#CCCCCCCCCCCOc3cccc4c3C(=O)N(C3CCC(=O)NC3=O)C4=O)c2cc1C(N)=O (some centres not stated) | inactive | > 10000 | 2.5 | 6.01 | Emax [12]: 0% |
| CN[C@@H](C)C(=O)N[C@H](C(=O)N1C[C@@H](NC(=O)CCOCCOCCOCC#Cc2cnc(OC[C@@H]3CCC(=O)N3)c3cc(OC)c(C(N)=O)cc23)C[C@H]1C(=O)N[C@@H]1CCCc2ccccc21)C1CCCCC1 | inactive | > 10000 | 0.022 | 3.79 | Emax [13]: 0% |
| CN[C@@H](C)C(=O)N[C@H](C(=O)N1C[C@@H](NC(=O)CCCCCCCCCCC#Cc2cnc(OC[C@@H]3CCC(=O)N3)c3cc(OC)c(C(N)=O)cc23)C[C@H]1C(=O)N[C@@H]1CCCc2ccccc21)C1CCCCC1 | inactive | 6940 | 21 | 6.56 | Emax [13]: 0% |
| CC[C@@H]1[C@H](F)C(=O)N[C@@H]1COc1ncc(C#CCN2CCC3(CC2)CCN(c2ncc(C(=O)N[C@H](C(=O)N4C[C@H](O)C[C@H]4C(=O)NCc4ccc(-c5scnc5C)cc4)C(C)(C)C)cn2)CC3)c2cc(C(N)=O)c(OC)cc12 | – | – | – | 4.97 | IC50 [14]: 39.8 nM; IC50 [15]: 79.4 nM; Activity [16]: Active; IC50 [17]: 316 nM; Activity [18]: inactive; DC50 [19]: 151 nM; IC50 [20]: 63.1 nM; solubility [21]: 5 µM (≈ 5.43 µg/mL); IC50 [22]: 31.6 nM; Activity [10]: inactive; IC50 [23]: 50.1 nM; DC50 [24]: 36 nM |
| CC[C@@H]1[C@H](F)C(=O)N[C@@H]1COc1ncc(C#CCCCCCCCCCCC(=O)N[C@H](C(=O)N2CC(O)CC2C(=O)NCc2ccc(-c3scnc3C)cc2)C(C)(C)C)c2cc(C(N)=O)c(OC)cc12 (single isomer, unassigned) | – | – | – | 6.44 | DC50 [19]: 259 nM; solubility [21]: < 1 µM |
| COc1cc2c(OC[C@@H]3CCC(=O)N3)ncc(C#CCOCCOCCOCCOc3cccc4c3C(=O)N(C3CCC(=O)NC3=O)C4=O)c2cc1C(N)=O (some centres not stated) | inactive | – | – | – | Emax [12]: 0% |

From ChEMBL document CHEMBL4359855, “Targeting IRAK4 for Degradation with PROTACs” (ACS Med Chem Lett, 2019)
